Source: PubChem (several laboratories)
Shown are actives, neighbours in structure and some others; about 7.1% of the full set was active somewhere.
Cav32 inh – Cav3.2 calcium influx blockers – cell-based, Fluo-4 calcium fluorescence, FDSS, MLSMR library, primary screen. Cav3.2-expressing cells; active compounds read low. 100,000 tested, 4% active. B-score at 10 µM;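 active = single-dose well whose peak fluorescence ratio is a statistical outlier from its plate by either plate-standardised score or position-corrected B-score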
Fibroblast inh – antiproliferative effect on LL 47 fibroblasts – human, LL 47 cells, CellTiter-Glo luminescence, primary screen; LL 47 human lung fibroblast viability, ATP luminescence; active compounds read low; viability, % at 10 µM; 85,000 tested, 1.1% active;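 active = viability at or below 50% in the single dose screen; inactive = viability above 50%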;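 also: compound exposure lasted 72 h before the ATP readout; 100% = median luminescence of untreated cell-only wells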
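Test system: LL 47 human lung fibroblasts / Quantity: 1,150 cells in each well / Medium: IMEM growth medium with 15% fetal bovine serum / Incubation: 72 h compound exposure at 37 °C after overnight plating / Detection: CellTiter-Glo luminescence measuring cellular ATP / Read-out: % viability versus median cells-only luminescence / Benchmarks: cell-only wells, no compound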
bCat KO growth – primary screen for growth suppressors in beta-catenin knockout HCT116 cells (colon tumor, human). AID 818, 2007. HCT116 beta-catenin knockout viability, CellTiter-Glo, 60 h; active compounds read low. 140,000 tested, 1.5% active. viability, % at 10 µM;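 active = viability at or under a set limit, the compound median less 4 SD, cut at about 6% in these data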;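 also: 0% = Hyamine 1622 control at 20 µM and 100% = untreated cell control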
HUVEC prolif 384 – inhibitors of HUVEC proliferation, primary screen, cell-based, 384-well; CellTiter-Glo luminescence, 72 h; active compounds read low; viability, % at 10 µM (by protocol); 86,000 tested, 1.1% active;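 active = viability at or below 30%; inactive = viability above 30%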;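 also: 100% = median luminescence of DMSO-only cell control wells on each plate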
H69AR inhibit – proliferation blockers of H69AR lung cancer cells, primary screen, cell-based, human, 86K library; H69AR lung tumor viability, ATP luminescence, 72 h; active compounds read low; 85,000 tested, 6% active; viability, % at 10 µM;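 active = viability at or below 40%; inactive = viability above 40%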;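 also: multidrug resistant small cell line overexpressing MRP-1 efflux transporter; 100% = mean luminescence of untreated control wells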
PTEN del growth – growth suppression of PTEN-null HCT116, primary screen, cell-based, CellTiter-Glo. HCT116 PTEN-null viability, 60 h; active compounds read low. viability, % at 10 µM. 140,000 tested, 1.2% active;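 active = viability at or below a set limit, 4 SD under the median of all tested compounds, cut at about 3.7% in these data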;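 also: PTEN knockout HCT116 line with beta catenin targeted HCT116 as companion control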
Numbers without * were called inactive; / = not tested or not shown.

SMILES | Cav32 inh | Fibroblast inh | bCat KO growth | HUVEC prolif 384 | H69AR inhibit | PTEN del growth
Cc1ccc2nc(-c3sc4nc(C)cc(C)c4c3N)[nH]c2c1 | 0.014 | 95 | 78 | 42 | 15* | 83
COC(=O)c1ccc(COc2ccccc2/C=C(\C#N)C(=O)Nc2ccc(C)cc2C)cc1 | / | / | 79 | / | / | 74
O=C(CSc1ncn(-c2ccccc2)n1)Nc1nc2c(s1)CCCC2 | -4.2* | 99 | 90 | 91 | 80 | 90
Cc1ccc(CCSc2ccc(C(C)C)cc2)cn1 | / | / | 59 | / | / | 70
CC1CCCC(C)N1C(=O)CSc1nnc(COc2ccccc2)n1-c1ccccc1 (stereo not drawn) | -3.5* | 103 | 88 | 117 | 94 | 91
O=C(N/N=C\CCc1ccccc1)c1ccco1 | / | / | 87 | / | / | 89
CCOc1cccc2cc(-c3nnc(NCc4ccco4)s3)c(=O)oc12 | -0.99 | 53 | 82 | 20* | 3.7* | 89
Cc1ccc(/C=N/n2c(C3CCCCC3)n[nH]c2=S)s1 | / | / | 104 | / | / | 98
Cc1nn(-c2ccccc2)c2[nH]c(=O)c(CNCc3ccc4c(c3)OCO4)cc12 | 1.7 | 88 | 82 | 91 | 92 | 89
CCCCOCCCNC(=O)COc1ccccc1 | 0.45 | 99 | 92 | 107 | 95 | 94
Cc1ccc(N(CC(O)Cn2c3ccccc3c3ccccc32)S(C)(=O)=O)cc1 (stereo not drawn) | -2.1 | 92 | 65 | 54 | 32* | 81
CCC1(c2cccc(Cl)c2)NC(=O)N(Cc2cc(C(=O)OC)c(C)o2)C1=O (stereo not drawn) | -5.5* | 101 | 74 | 113 | 96 | 65
Cc1ccc(S(=O)(=O)N2CCN(CC(=O)N/N=C/C=C/c3ccccc3)CC2)cc1 | / | / | 80 | / | / | 75
O=C(CSc1cccc(C(F)(F)F)c1)Nc1ccc(Cl)cc1Cl | -0.64 | / | 76 | / | / | 78
COc1cccc(OC)c1/C(O)=C(\C#N)c1nc2ccccc2[nH]1 | -0.32 | 91 | 84 | 88 | 27* | 89
CCN(CC)S(=O)(=O)c1ccc(OC)c(NC(=O)CSc2cc(C)ccc2C)c1 | / | / | 85 | / | / | 80
CC(NC(=O)/C=C/c1ccc(Br)cc1)c1ccc(Cl)cc1 (stereo not drawn) | / | / | 92 | / | / | 92
NNC(=S)NCc1ccc2c(c1)OCO2 | / | / | 87 | / | / | 94
COC1=CC(=O)C(O)=C(CCCCCCC/C=C/CCCCCCCC2=C(O)C(=O)C=C(OC)C2=O)C1=O | -5.2* | / | / | / | / | /
COc1ccccc1C(=O)Nc1cc2cc(Br)ccc2oc1=O | / | 95 | 58 | 97 | 61 | 75
c1ccc2c3c([nH]c2c1)-c1[nH]ncc1CC3 | 1.3 | 95 | 74 | 55 | 103 | 85
COc1cc(-c2nnc3n2N=C(c2ccccc2)CS3)cc(OC)c1OC | -1.6 | 52 | 13 | 49 | 19* | 10
Cc1ccc(N2C(=O)c3ccccc3C2Nc2ccccc2)nc1 (stereo not drawn) | -0.23 | 94 | 77 | 94 | 81 | 109
O=[N+]([O-])c1ccc(Sc2nc3ccccc3o2)c([N+](=O)[O-])c1 | 1.8 | 0.9* | 1.9* | 2.6* | 0.2* | 1.4*
Cc1ccc(C(=O)C(C)OC(=O)c2n[nH]c(=O)c3ccccc23)cc1 (stereo not drawn) | -0.077 | / | 100 | / | / | 101
SMILES | Cav32 inh | Fibroblast inh | bCat KO growth | HUVEC prolif 384 | H69AR inhibit | PTEN del growth
Cc1cc(=O)[nH]c(N=N/C(=N/Nc2ccccc2C)c2ccccc2)n1 | 0.38 | 24* | 7 | 12* | 26* | 3.6*
Cc1ccc(NC(=O)c2ccc(Nc3c([N+](=O)[O-])cc([N+](=O)[O-])cc3[N+](=O)[O-])cc2)cc1 | / | / | 4.5* | / | / | 2.3*
CCCCCC(=O)N(O)C1CC(=O)N(c2ccccc2)C1=O (stereo not drawn) | -0.044 | 101 | 74 | 97 | 35* | 76
CC(C)(C)n1ncc2c(=O)n(CC(=O)Nc3ccc(Cl)cc3)cnc21 | -9.5* | 101 | 76 | 98 | 71 | 74
COc1cc(C2C(C#N)=C(N)Oc3cc(O)ccc32)cc(OC)c1OC (stereo not drawn) | -1.4 | 47* | 18 | 54 | 27* | 17
CN(C)CCOc1nc(-c2ccccc2)nc2c1oc1ccccc12 | 1.5 | 30* | 2.0* | 4.4* | 2.3* | 3.0*
CCC(c1nnc(SCC(=O)Nc2ccc(Cl)cc2C(F)(F)F)n1C1CCCCC1)N(C)C (stereo not drawn) | / | / | 98 | / | / | 79
CCCNC(=O)c1ccccc1NC(=O)c1ccc(CSc2ccccc2)cc1 | -2.2 | / | 96 | / | / | 83
O=C(/C=C/c1ccc(Br)cc1)c1ccc(NC2=NCCCS2)cc1 | / | / | 3.2* | / | / | 2.4*
Cc1occc1C(=O)Nc1cccc(C(F)(F)F)c1 | -1.5 | 88 | 100 | 81 | 83 | 99
O=C(CCCN1C(=O)c2ccccc2C1=O)NCCN1C(=O)S/C(=C\c2cccs2)C1=O | / | / | 105 | / | / | 99
O=C(Nc1ccc2oc(-c3ccccc3Cl)nc2c1)c1ncn[nH]1 | 0.89 | 90 | 88 | 92 | 96 | 99
Cc1ccc(OCc2nnc(SCC(=O)Nc3ccc4c(c3)OCCO4)n2Cc2ccco2)cc1 | -6* | 98 | 86 | 86 | 83 | 81
CCCc1cc(-c2nc(N)ncc2-c2ccc3c(c2)OCCCO3)c(O)cc1OC | -1.5 | 95 | 26 | 39 | 28* | 22
Cc1cc(C(=O)OCC(=O)Nc2ccccc2[N+](=O)[O-])c2ccccc2n1 | / | / | 96 | / | / | 96
CN(C)S(=O)(=O)c1ccc2[nH]cc(/C=C/c3nc4ccccc4c(=O)n3-c3ccccc3)c2c1 | 0.098 | 73 | 45 | 57 | 37* | 60
O=C1/C(=C/c2cccnc2)Oc2cc(OS(=O)(=O)c3ccc(F)cc3)ccc21 | 0.015 | 95 | 81 | 94 | 35* | 88
O=C(c1cc(-c2ccco2)nn1-c1cccc(Cl)c1)N1CCCCC1 | -5.9* | 96 | 78 | 99 | 88 | 71
COc1ccc(Oc2c(-c3ccc(O)cc3O)n[nH]c2C)cc1 | -8.8* | 89 | 97 | 105 | 96 | 99
CCOC(=O)c1c(C)n(C)c2cc(Br)c(C)cc12 | 0.43 | 99 | 90 | 98 | 97 | 95
CC(C)Sc1nnc([C@H](Cc2c[nH]c3ccccc23)NC(=O)OC(C)(C)C)o1 | -4.1* | 95 | 98 | 91 | 74 | 86
